Assay outcomes as filed in PubChem BioAssay.
The list is not random: actives were taken first. Their share in the collection is about 2.8%.
NPY1 pot ag: human NPY-Y1 potentiation or agonism, primary screen; NPY-Y1 expressing cells, potentiator/agonist activation; activation, % at 3.6 µM; 0.37% of 220,000 active; AID 1304; in the data active means activation above about 33%, passing the limit was not always enough;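 further: cells stimulated with NPY at EC10 then isoproterenol at EC100; 0% = low agonist plus stimulus and 100% = saturating agonist plus stimulus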
Target sequence (P25929 whole entry, looked up): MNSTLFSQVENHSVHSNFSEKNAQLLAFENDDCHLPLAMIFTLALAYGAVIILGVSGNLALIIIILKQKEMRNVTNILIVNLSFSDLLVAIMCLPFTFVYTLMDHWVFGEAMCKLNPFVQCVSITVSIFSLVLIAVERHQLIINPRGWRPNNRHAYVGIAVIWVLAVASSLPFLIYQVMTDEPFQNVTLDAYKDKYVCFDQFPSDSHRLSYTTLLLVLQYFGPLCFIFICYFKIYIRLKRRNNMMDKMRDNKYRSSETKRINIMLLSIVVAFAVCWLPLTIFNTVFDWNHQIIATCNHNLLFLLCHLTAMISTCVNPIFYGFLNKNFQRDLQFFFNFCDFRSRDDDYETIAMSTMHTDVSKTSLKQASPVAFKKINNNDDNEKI
NPY-Y2 antag: antagonists of human neuropeptide Y receptor Y2. AID 793. 0.99% of 140,000 active. P49146. inhibition, % at 2.7 µM. NPY-Y2 expressing cells, antagonist mode; in the data active means inhibition above about 17%;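 further: 0% = vehicle with agonist challenge and 100% = reference antagonist with challenge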
NPY Y1 blocker: blocks the human neuropeptide Y Y1 receptor; HEK293-CNG Y1 cells, membrane potential fluorescence; NPY at EC95, then isoproterenol; inhibition, % at 3.6 µM; 1% of 200,000 active;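 active means inhibition above the campaign mean inhibition of all tested compounds plus 3 SD, cut at about 20% in these data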;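 further: 0% = DMSO wells given NPY plus isoproterenol and 100% = isoproterenol alone without NPY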
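Assay system: HEK293 cells with Y1 receptor plus CNG channel | Probe or stimulus: NPY (25 nM), isoproterenol (1 µM), Ro 20-1724 (25 µM) | Timing: Compound incubation 1 h at room temperature, readout 45 min post-stimulation | Measured by: Membrane-potential fluorescent dye readout | Benchmarks: High control isoproterenol alone, low control NPY with isoproterenol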
PGE2 EP2 inh: blocks the human prostaglandin E2 receptor EP2; P43116; C6 glioma cells expressing human EP2, cAMP TR-FRET; cells stimulated with saturating PGE2; inhibition, % at 25 µM; 0.52% of 260,000 active; AID 1422;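 active means percent inhibition above 40 after rounding to a whole number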;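 further: rat C6 glioma host cells with rolipram phosphodiesterase inhibitor present; the protocol text gives 20 µM as final concentration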
Target sequence (P43116 whole entry, looked up): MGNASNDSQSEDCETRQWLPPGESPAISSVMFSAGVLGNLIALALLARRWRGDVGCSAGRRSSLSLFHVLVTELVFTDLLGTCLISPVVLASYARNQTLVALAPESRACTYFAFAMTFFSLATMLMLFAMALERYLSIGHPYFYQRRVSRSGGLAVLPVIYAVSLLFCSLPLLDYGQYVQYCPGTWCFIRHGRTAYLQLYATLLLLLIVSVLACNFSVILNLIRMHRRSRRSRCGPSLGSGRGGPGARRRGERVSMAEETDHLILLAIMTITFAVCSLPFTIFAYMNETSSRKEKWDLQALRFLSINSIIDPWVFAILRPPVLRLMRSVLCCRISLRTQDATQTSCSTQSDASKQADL
EP2 mod: EP2 receptor (human) modulation. P43116. EP2-expressing cells, cAMP HTRF FRET, PGE2 co-stimulation. induction, % at 25 µM. 0.83% of 260,000 active;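 active means compounds whose cAMP rise, as percent of the full-agonist control response, exceeds 60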;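 further: rat C6 glioma line stably carrying human EP2 under a CMV promoter; the protocol text gives 20 µM as final concentration; 100% = response of wells given 1 µM PGE2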
NPY-Y2 PAM-ag: potentiators or agonists of human neuropeptide Y receptor Y2. P49146. 0.45% of 220,000 active. cells expressing NPY-Y2, potentiator/agonist read-out. activation, % at 3.6 µM; in the data active means activation above about 27%;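 further: cells stimulated with NPY near EC25 plus isoproterenol at EC100; 0% = vehicle plus submaximal agonist and 100% = vehicle plus saturating agonist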
NPY-Y2 confirm: human NPY-Y2 potentiation or agonism, confirmation; shares compounds with NPY-Y2 PAM-ag; AID 1539; activation, % at 3.6 µM; cell-based NPY-Y2 potentiator/agonist assay; 20% of 450 active; in the data active means activation above about 33%
NPY-Y1 counter: NPY-Y1 potentiation or agonism as NPY-Y2 counter-screen; shares compounds with NPY-Y2 PAM-ag; 20% of 450 active; Y1 HEK293-CNG cells, membrane potential fluorescence; activation, % at 3.6 µM; in the data active means activation above about 45%;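 further: cells stimulated with submaximal NPY then isoproterenol with phosphodiesterase inhibitor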
NPY-Y1 ag 2: human NPY-Y1 agonism as NPY-Y2 potentiator counter-screen | shares compounds with NPY-Y2 PAM-ag | HEK293 Y1-CNGC, membrane potential fluorescence | activation, % at 3.6 µM | 37% of 450 active | AID 1702;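 active means activation above the mean of DMSO-only control wells plus 3 SD, cut at about 18% in these data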;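 further: cells stimulated with 1 µM isoproterenol plus the PDE inhibitor Ro 20-1724; 0% = isoproterenol with DMSO and no NPY and 100% = 40 nM NPY; Y1 agonists lower the membrane potential dye signal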
CNGC inh: counter-screen for NPY-Y2 potentiators: inhibitors of CNG channel activity. shares compounds with NPY-Y2 PAM-ag. HEK293-CNG parental, isoproterenol cAMP, membrane potential fluorescence. inhibition, % at 3.6 µM. 32% of 450 active;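 active means inhibition above the control-well mean plus 3 SD of those wells, cut at about 22% in these data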;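 further: 0% = DMSO with isoproterenol and 100% = DMSO without isoproterenol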
NPY-Y2 ag 2: counter-screen for NPY-Y2 potentiators: agonists of human NPY-Y2. shares compounds with NPY-Y2 PAM-ag. HEK293 Y2/CNGC cells, membrane potential fluorescence, agonist mode. activation, % at 3.6 µM. 56% of 450 active. AID 1710;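 active means activation above the mean of solvent-only control wells plus 3 SD, cut at about 10% in these data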;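 further: cells stimulated by isoproterenol with no NPY added so direct agonism is tested; 0% = DMSO with isoproterenol alone and 100% = NPY at EC100 plus isoproterenol; agonism lowers probe fluorescence through less cAMP and CNG channel opening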
The depositor's hits bear a star; · = no result given.

SMILES | NPY1 pot ag | NPY-Y2 antag | NPY Y1 blocker | PGE2 EP2 inh | EP2 mod | NPY-Y2 PAM-ag | NPY-Y2 confirm | NPY-Y1 counter | NPY-Y1 ag 2 | CNGC inh | NPY-Y2 ag 2
C/C=C/C(=O)N1c2ccc(C)cc2C(C)=CC1(C)C | -26 | · | · | 2 | 21 | 97* | -9 | -2 | -10 | -11 | -2
CCc1ccccc1NC(=S)N(CCO)Cc1cc2c(C)cc(C)cc2[nH]c1=O | · | · | · | 23 | -5 | · | · | · | · | · | ·
COC(=O)/C(=C/c1cn(C)c2ccccc12)[N+](=O)[O-] | 20 | 1 | -6 | · | -18 | 2 | · | · | · | · | ·
CCC(C)c1ccc(OCC(=O)Nc2nnn(CC)n2)cc1 (stereo not drawn) | · | · | · | 14 | 12 | · | · | · | · | · | ·
CCN(CC)c1cc(C)c2cc(NC(=O)c3cccs3)ccc2n1 | 35 | · | -4 | 9 | -85 | 28* | 33 | 53* | 35* | 45* | 35*
Oc1ccccc1-c1nc(NCC2CCCO2)c2ccccc2n1 (stereo not drawn) | 22 | -1 | -4 | 9 | 33 | 41* | 37* | 24 | 17 | 24* | 19*
CCn1c2cc(C)sc2c2cnn(CC(=O)N3CCCC(C)C3)c(=O)c21 (stereo not drawn) | · | · | · | · | -8 | · | · | · | · | · | ·
CC(=O)Nc1ccc(S(=O)(=O)N2CCC(n3cnc4cc(F)ccc43)CC2)cc1 | 10 | 0 | 2 | 5 | -33 | 35* | 8 | 7 | 4 | 4 | -5
Cc1[nH]n(-c2ccc([N+](=O)[O-])cc2)c(=O)c1C=NCCN1CCN(C(=O)c2ccc(F)cc2)CC1 | 7 | 1 | 6 | · | -54 | 0 | · | · | · | · | ·
CC(=O)Nc1ccc(S(=O)(=O)N2CCC(n3cnc4cccnc43)CC2)cc1 | · | · | · | 8 | -36 | · | · | · | · | · | ·
COc1ccc(/C=C/C(=O)c2c(O)ccc3c(C)cc(=O)oc23)cc1 | 33 | 7 | 1 | 10 | -7 | 64* | -18 | -30 | -32 | -23 | -14
CCn1c2ccccc2c2cc(NC(=O)CN(C)CC(=O)Nc3ccc(N4CCOCC4)cc3)ccc21 | 32 | · | -2 | 8 | -76 | 27* | 20 | 30 | 15 | 15 | 18*
CCCn1nnnc1SCC(=O)Nc1ccc(N(C)C)cc1 | · | · | · | 11 | -52 | · | · | · | · | · | ·
Cc1cccc(C)c1OCC(O)CNC(C)(C)C (stereo not drawn) | 19 | 1 | 3 | 6 | -60 | 41* | 12 | 13 | 9 | 12 | 13*
CC(C)C(=O)Nc1ccc(N2CCN(c3ccc(F)cc3)CC2)cc1 | -2 | · | 16 | 0 | 12 | 31* | 1 | 13 | 3 | 4 | -3
CCC(C)c1ccc2oc(-c3ccc(NC(=O)c4ncn[nH]4)cc3)nc2c1 (stereo not drawn) | -4 | 4 | -1 | 1 | -17 | 35* | 10 | 25 | 10 | 5 | 8
O=S(=O)(c1ccccc1)N1CCC(O)(CSc2ccc(Cl)cc2)CC1 | -14 | 3 | 9 | · | -10 | 34* | -13 | -56 | 12 | -16 | 5
Cc1cc(-c2nc3ncccc3o2)ccc1NC(=O)c1ccc2c(c1)OCO2 | · | · | · | 12 | -36 | · | · | · | · | · | ·
O=[N+]([O-])c1cc(C(F)(F)F)cc([N+](=O)[O-])c1NCCNC(=S)Nc1ccc(Cl)c(Cl)c1 | 2 | · | · | 21 | -29 | 102* | 34* | 24 | 18* | 20 | 47*
O=C(Cn1nc(C(F)(F)F)c2c1CCC2)Nc1ccc(Br)cc1 | · | · | · | 9 | 3 | · | · | · | · | · | ·
C/C(N)=C(/C#N)C(=O)CSc1nn(-c2ccc(Cl)cc2)c(=S)s1 | 10 | · | -7 | 13 | -44 | 35* | 21 | 25 | 10 | 0 | 10.0*
COC(=O)/C(=C/c1cn(C(C)=O)c2ccccc12)[N+](=O)[O-] | 35 | · | · | 14 | -85 | 61* | 18 | 32 | 25* | 20 | 18*
Cc1cccc(-n2c(N)cc(=O)nc2SCC(=O)Nc2cc(C)on2)c1 | 34 | 2 | 3 | 9 | 12 | 79* | -4 | 2 | -5 | -4 | -8
O=C(Nc1ccc(F)cc1)NC1CCCCC1 | -11 | 1 | 2 | 17 | -17 | 99* | -5 | -3 | -6 | -8 | -11
CCN=c1scc(C)n1/N=C/c1ccc(O)c(O)c1O | 0 | -2 | -4 | 4 | -16 | 6 | · | · | · | · | ·
SMILES | NPY1 pot ag | NPY-Y2 antag | NPY Y1 blocker | PGE2 EP2 inh | EP2 mod | NPY-Y2 PAM-ag | NPY-Y2 confirm | NPY-Y1 counter | NPY-Y1 ag 2 | CNGC inh | NPY-Y2 ag 2
CN(C)/C=C/C(=O)c1ncc(C(F)(F)F)cc1Cl | 2 | · | -2 | 4 | 6 | 28* | -3 | 3 | -8 | -10 | -2
COc1cc2cc(CN(Cc3cccnc3)C(=O)Nc3ccccc3Cl)c(=O)[nH]c2cc1OC | · | · | · | 9 | 15 | · | · | · | · | · | ·
CCc1c(C)c(C#N)c2nc3ccccc3n2c1N(C)C | -10 | 0 | 7 | 3 | -3 | 101* | -14 | -16 | -29 | -27 | -16
CCN1CCN(C(c2cc(OC)ccc2OC)c2nnnn2Cc2ccc3c(c2)OCO3)CC1 (stereo not drawn) | · | · | · | 7 | -35 | · | · | · | · | · | ·
COCCCNC(=S)N(Cc1ccco1)Cc1cc2cccc(C)c2[nH]c1=O | · | · | · | 9 | -11 | · | · | · | · | · | ·
FC(F)(F)c1cccc(NC(=S)NNC(=S)Nc2cccc(C(F)(F)F)c2)c1 | 34 | · | · | 27 | -23 | 54* | 32 | 40 | 46* | 44* | 33*
O=C(Cn1nc2c3ccccc3ncn2c1=O)NC1CCCCC1 | · | · | · | · | -12 | · | · | · | · | · | ·
CCN(CC)Cc1c(C)[nH]c2c(C)cccc2c1=O | · | · | · | 15 | -20 | · | · | · | · | · | ·
O=C(O)C1CCCN1c1nc(C(F)(F)F)nc2ccccc12 (stereo not drawn) | 6 | · | 4 | 3 | 17 | 75* | -3 | -11 | -14 | -12 | 4
CCC(C)N(C)C1CCN(C(=S)Nc2cccc(OC)c2)CC1 (stereo not drawn) | 0 | · | -2 | 2 | -3 | 82* | -3 | 3 | -4 | 3 | 8
O=Cc1cc(N=Nc2ccccc2Cl)ccc1O | 33 | · | -15 | 7 | 55 | 34* | 42* | 51* | 25* | 25* | 39*
COc1ccc(-n2nc3ccc(NS(=O)(=O)c4ccc(S(=O)(=O)N(C)C)cc4)cc3n2)cc1 | · | · | · | 4 | -44 | · | · | · | · | · | ·
Cc1cccc(C)c1OCC(O)CNC(C)C (stereo not drawn) | -47 | 5 | 6 | 15 | -18 | -8 | · | · | · | · | ·
